Sampled rows, rich in hits. Any-hit rate of the full collection: about 2.3%.
TRPC4 potent: TRPC4 (mouse) allosteric potentiation; AID 2227; hit rate 0.42% among 310,000; B-score at 10 µM; HEK293 TRPC4beta/mu-opioid, DAMGO EC20, Fluo-4 Ca2+ flux; active compounds read high;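 active = B-score of calcium response area above 5 SD of library B-scores, with initial fluorescence ratio within 5 SD of library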;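 also: B-score of integrated fluorescence ratio over time as area under calcium response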
TRPC4 inh: blocks the mouse TRPC4 cation channel; HEK293 TRPC4beta/mu-opioid, DAMGO-evoked Fluo4 calcium flux; active compounds read low; B-score at 10 µM; hit rate 0.39% among 300,000;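 active = B-score over 3 SD under the library average, no early fluorescence shift, positive overall ratio signal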
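Assay system: HEK293 cells with stable TRPC4beta plus mu-opioid receptor expression. Dosing: single dose. Measured by: Fluo4 Ca2+ flux fluorescence. Also added: DAMGO in two steps, submaximal then maximal. Read-out: B score from integrated Fluo4 fluorescence ratio.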
TRPC6 inh: blocks the mouse TRPC6 cation channel; HEK293-TRPC6, membrane potential dye, ACh-evoked depolarization; active compounds read low; hit rate 1.1% among 310,000; B-score at 10 µM;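 active = B-score under library mean minus 3 SD, initial fluorescence not abnormally high, positive integrated signal ratio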;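 also: B-score derived from integrated fluorescence ratio over the kinetic read; more negative B-score means stronger inhibition of depolarization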
TRPC6 act: mouse TRPC6 channel activation; HEK293-TRPC6 membrane potential dye fluorescence; active compounds read high; B-score at 10 µM; hit rate 0.13% among 310,000; AID 2550;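 active = B-score of the integrated fluorescence ratio above library mean plus 3 SD, and starting fluorescence ratio within library mean plus 5 SD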;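 also: higher score means more depolarization so channel activation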
TRPC4 act: TRPC4 (mouse) channel activation. hit rate 0.49% among 310,000. Q9QUQ5. HEK293 TRPC4beta/mu-opioid, Fluo4 calcium fluorescence; active compounds read high. AID 2237. B-score at 10 µM;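 active = B-score above 5 SD of library B-scores, and initial fluorescence ratio not above library mean plus 5 SD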;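 also: positive B-score marks a calcium rise read as TRPC4 activation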
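system = HEK293 cells stably co-expressing mouse TRPC4beta and mu-opioid receptor | schedule = Fluo4 dye loading 45 min at room temperature, 110 s recording | measure = B-scored integrated calcium fluorescence ratio | signal = Fluo4 calcium-sensitive dye fluorescence, kinetic, 1 Hz baseline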
TRPC4 sel inh 2: second check of whether TRPC6 inhibitors also affect mouse TRPC4; shares compounds with TRPC6 inh; HEK293 TRPC4/MOR, membrane potential dye fluorescence; channel activated by saturating DAMGO dose; inhibition, % at 10 µM; hit rate 42% among 920; AID 2776;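 active = compounds whose fluorescence signal differed from control wells by over 3 SD, either direction, in both duplicate plates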
TRPC4 spec: selectivity of TRPC6 inhibitors: effect on mouse TRPC4; hit rate 61% among 920; activity change, negative = inhibition, % at 10 µM; shares compounds with TRPC6 inh; HEK293 TRPC4/mu-opioid, membrane potential fluorescence;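 active = rise or fall in signal beyond 3 SD of buffer-only wells in both replicate plates, either sign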;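 also: integrated kinetic ratio of fluorescence range over baseline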
HEK293 MPD ctr 2-1: parental HEK293 nonspecific activity of TRPC6 inhibitors, second screen | shares compounds with TRPC6 inh | parental HEK293 membrane potential dye fluorescence; maximal acetylcholine challenge after compound addition | signal change vs control, % at 10 µM | hit rate 31% among 920;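 active = membrane potential signal moving either way by over 3 SD of the maximum-effect control, in both duplicate plates, meaning non-specific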
HEK293 MPD ctr-1: parental HEK293 nonspecific activity of TRPC6 inhibitors. shares compounds with TRPC6 inh. parental HEK293 membrane potential dye fluorescence. membrane potential signal change, % at 10 µM. hit rate 60% among 920. AID 2780;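 active = membrane potential signal shifting up or down by more than 3 SD of buffer-only wells, on both duplicate plates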
HEK293 MPD ctr-2: parental HEK293 nonspecific activity of TRPC6 modulators; membrane potential dye fluorescence; membrane potential signal change, % at 10 µM; hit rate 51% among 2,400; shares compounds with TRPC6 inh;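 active = membrane potential signal moves up or down beyond 5 SD from buffer-only wells, on both duplicate plates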
HEK293 MPD ctr 2-2: parental HEK293 nonspecific activity of TRPC6 modulators, second screen; shares compounds with TRPC6 inh; membrane potential dye fluorescence; after compound, maximal acetylcholine stimulation; inhibition, % at 10 µM; hit rate 14% among 2,400;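 active = membrane potential signal drops by more than 5 SD from the mean control signal, in both duplicate plates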;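 also: plate controls were acetylcholine ECmax control wells for no effect and buffer only wells for full effect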
TRPC4 ctr mod: tests whether TRPC6 modulators also affect mouse TRPC4. percent change from control (negative = decrease, positive = increase), % at 10 µM. HEK293 TRPC4/mu-opioid, membrane potential fluorescence. shares compounds with TRPC6 inh. hit rate 69% among 2,400;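 active = membrane potential signal moved up or down beyond 5 SD of buffer control wells, in both duplicate plates, actives on both sides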;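 also: plate controls were assay buffer wells for no effect and DAMGO maximal-effect wells for full effect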
TRPC4/MOR inh 2: second check of whether TRPC6 modulators also affect mouse TRPC4; shares compounds with TRPC6 inh; HEK293 TRPC4/mu-opioid, membrane potential dye fluorescence; stimulated with maximal-effect DAMGO; inhibition, % at 10 µM; hit rate 55% among 2,400; AID 488928;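 active = drop in membrane potential signal beyond 5 SD of the control wells in both duplicate plates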;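 also: TRPC4 counter screen for TRPC6 hits run under conditions tuned for TRPC6 not TRPC4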
TRPC6 block conf: confirmation of mouse TRPC6 inhibitors. shares compounds with TRPC6 inh. HEK293-TRPC6, membrane potential dye, ACh-evoked depolarization. inhibition, % at 10 µM. hit rate 43% among 3,300. AID 488960;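 active = fluorescence ratio falls more than 5 SD below the full-stimulation control mean, in both duplicate runs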;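 also: integrated fluorescence ratio of peak minus minimum over baseline after agonist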
TRPC6 act confirm: mouse TRPC6 activator confirmation. shares compounds with TRPC6 inh. AID 488961. HEK293-TRPC6 membrane potential dye fluorescence, FDSS. hit rate 11% among 2,800. activation, % at 10 µM;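 active = ratio signal rise beyond 5 SD above unstimulated control wells' mean, seen in both duplicate runs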;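 also: plate controls were buffer EC0 wells for no effect and acetylcholine ECmax response for full effect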
* = called active by the depositor; i = inactive; x = not tested or not shown.

SMILES	TRPC4 potent	TRPC4 inh	TRPC6 inh	TRPC6 act	TRPC4 act	HEK293 MPD ctr-2	HEK293 MPD ctr 2-2	TRPC4 ctr mod	TRPC4/MOR inh 2	TRPC6 block conf	TRPC6 act confirm	others
O=C(NCC1CCN(c2ccc(S(=O)(=O)N3CCOCC3)cc2)CC1)c1ccc(Cl)cc1	i	i	-5.5*	i	i	i	i	i	i	52%*	i
COc1ccc(S(=O)(=O)N2CCCCC2)cc1NC(=O)c1ccc([N+](=O)[O-])o1	i	i	i	i	i	x	x	x	x	x	x
CC(C)(C)c1ccc(-c2nc(NCc3cccnc3)c3ccccc3n2)cc1	i	i	-6.8*	i	i	i	i	i	i	i	i
CN(C)C(=O)c1c2c(nc3ccccc13)-c1ccccc1CC2	i	i	-5.7*	i	i	i	i	i	i	i	i
COCCCNc1cc(C)nc2ccccc12	i	-6*	-7.4*	i	i	-264%*	i	-50%*	63%*	i	i
CCCn1c(C)cc(=O)c2cc(NC(=O)c3cnccn3)ccc21	i	i	-12*	i	i	-300%*	86%*	-60%*	60%*	66%*	i
CN(C)CCCN1C(=O)c2cccc3c(Br)ccc(c23)C1=O	i	i	-9.6*	i	i	i	87%*	-32%*	80%*	80%*	i
Cc1ccc(C)c(N(CC(=O)NC(C)(C)C)C(=O)CNC(=O)c2cccs2)c1	i	i	i	i	i	x	x	x	x	x	x
Cc1cc(C(=O)NNc2ccc(C)c(C)c2)no1	i	i	i	i	i	x	x	x	x	x	x
COc1cc(C2C(C#N)=C(N)Oc3cc(N(C)C)ccc32)cc2c1OCO2 (stereo unspecified)	i	i	i	12*	64*	256%*	i	53%*	i	i	62%*
Cc1ccc(S(=O)(=O)NCc2nc3nc(C)cc(C)n3n2)c(C)c1	i	i	i	i	i	x	x	x	x	x	x
COc1cccc(CN(CC(=O)NCC2CCCO2)C(=O)CNS(=O)(=O)c2ccccc2)c1 (stereo unspecified)	i	i	i	i	i	x	x	x	x	x	x
Cc1cc([N+](=O)[O-])c(C)cc1-c1ccc(/C=N/n2cnnc2)o1	i	i	-5.8*	i	i	-108%*	i	-23%*	34%*	i	i

Assay outcomes (PubChem BioAssay)
